Experimental data: ChEMBL document CHEMBL4350958, “Rational Design of Short Peptide Variants by Using Kunitzin-RE, an Amphibian-Derived Bioactivity Peptide, for Acquired Potent Broad-Spectrum Antimicrobial and Improved Therapeutic Potential of Commensalism Coinfection of Pathogens” (J Med Chem, 2019)

Assays:
Staphylococcus aureus [1] = experiment: Antibacterial activity against Staphylococcus aureus ATCC 25923 measured after 24 hrs; format: functional; details: ATCC 25923, 24 h
Outline: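 Broth microdilution modified from NCCLS. Mid-log bacteria at (0.5–1) × 10^5 CFU mL−1 in MHB, mixed with peptides serially diluted in 0.2% BSA. Incubated 24 h at 37 °C, read at A492. MIC taken as lowest concentration giving 95% growth inhibition. At least three independent experiments, each with three technical replicates.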

[2] = Therapeutic index, ratio of MHC10 for hemolytic activity in human RBC to MIC95 against Staphylococcus aureus ATCC 25923; format: toxicity; details: human red blood cells (erythrocytes), read-out: TI
Outline: (§1)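 Therapeutic index = MHC divided by MIC. MHC is the lowest concentration giving >10% lysis of human RBC (1 h, 37 °C, 1-128 µM, A576). MIC is 95% growth inhibition by broth microdilution: bacteria in MHB 24 h at 37 °C; Candida in MOPS-buffered RPMI 1640 at (0.5–1) × 10^3 CFU mL−1, 48 h at 28 °C.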

Escherichia coli [3] = experiment: Bactericidal activity against Escherichia coli UB1005 incubated for 24 hrs followed by replating on agar plate and measured after overnight incubation; format: functional; details: UB1005, 24 h, read-out: MBC>99.9
Outline: (§2)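 Mid-log bacteria diluted in MHB to (0.5–1) × 10^5 CFU/mL and mixed 1:1 with peptide serially diluted in 0.2% BSA. After 24 h at 37 °C, 50 μL of each mixture was plated on agar and incubated overnight. MBC taken as the lowest concentration killing >99.9% of cells. At least three independent experiments, each with three technical replicates.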

Escherichia coli [4] = experiment: Antibacterial activity against Escherichia coli ATCC 25922 measured after 18 to 24 hrs in presence of CaCl2; format: functional
Candida albicans [5] = experiment: Antifungal activity against Candida albicans cgmcc2.2086 measured after 48 hrs in presence of NaCl by broth microdilution method; format: functional; details: cgmcc2.2086, 48 h
Staphylococcus aureus [6] = experiment: Antibacterial activity against Staphylococcus aureus ATCC 29213 measured after 18 to 24 hrs in presence of ZnCl2; format: functional
Outline: (§3)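 MIC broth microdilution (MHB, 0.2% BSA peptide diluent, A492, 95% inhibition) run in the presence of physiological salts at final concentrations of 6 μM NH4Cl or 8 μM ZnCl2. Three independent assays, each with three technical replicates.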

Candida albicans [7] = experiment: Antifungal activity against Candida albicans cgmcc2.2086 measured after 48 hrs in presence of ZnCl by broth microdilution method; format: functional; details: cgmcc2.2086, 48 h
[8] = Therapeutic index, ratio of MHC10 for hemolytic activity in human RBC to MIC95 against Candida tropicalis cgmcc2.1975; format: toxicity; details: human red blood cells (erythrocytes), read-out: TI; outline: as §1
Staphylococcus aureus [9] = experiment: Antibacterial activity against Staphylococcus aureus ATCC 29213 measured after 18 to 24 hrs in presence of KCl; format: functional
Salmonella typhimurium = experiment: Antibacterial activity against Salmonella typhimurium C7731 measured after 24 hrs; format: functional, Salmonella enterica subsp. enterica serovar Typhimurium; details: Salmonella enterica, C7731, 24 h
Outline: (§4)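 Broth microdilution adapted from NCCLS. Mid-log bacteria were diluted in MHB to a final (0.5–1) × 10^5 CFU mL−1. Peptides were serially diluted in 0.2% BSA and mixed with an equal volume of cells. After 24 h at 37 °C, MIC was read at A492 as the lowest concentration inhibiting 95% of growth. At least three independent experiments, each with three technical replicates.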

[10] = Cytotoxicity against mouse RAW264.7 cells assessed as cell viability at 2 to 64 uM measured after 18 to 24 hrs by MTT assay relative to control; format: cell-based; details: RAW264.7 cells, read-out: Activity
Outline: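 MTT assay: RAW264.7 cells seeded at 1.0–2.0×10^4 per well and exposed to peptide (2–64 µM) for 18–24 h at 37 °C in 5% CO2. MTT (0.5 mg/mL) added for 4 h, formazan dissolved in DMSO, read at 570 nm. At least three independent experiments with triplicate wells.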

[11] = Therapeutic index, ratio of MHC10 for hemolytic activity in human RBC to MIC95 against Staphylococcus aureus ATCC 29213; format: toxicity; details: human red blood cells (erythrocytes), read-out: TI; outline: as §1
Escherichia coli [12] = experiment: Antibacterial activity against Escherichia coli ATCC 25922 measured after 18 to 24 hrs in presence of KCl; format: functional
Candida albicans [13] = experiment: Antifungal activity against Candida albicans cgmcc2.2086 measured after 48 hrs in presence of MgCl by broth microdilution method; format: functional; details: cgmcc2.2086, 48 h
[14] = Therapeutic index, ratio of MHC10 for hemolytic activity in human RBC to MIC95 against Staphylococcus epidermidis ATCC 12228; format: toxicity; details: human red blood cells (erythrocytes), read-out: TI; outline: as §1
[15] = Bactericidal activity against Salmonella pullorum ATCC 7913 incubated for 24 hrs followed by replating on agar plate and measured after overnight incubation; format: functional, Salmonella enterica subsp. enterica serovar Pullorum; details: Salmonella enterica, ATCC 7913, 24 h; read-out: MBC>99.9; outline: as §2
[16] = Conformational stability in pH 7.4 sodium phosphate buffer assessed as absorption spectra at minimum dichroic band at 35 uM by CD spectra analysis; format: physicochemical; details: pH 7.4, 35 µM
Outline: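 CD spectra from 190 to 250 nm of peptide at 35 μM in 10 mM PBS, 30 mM SDS micelles or 50% TFE, recorded in a 1.0-mm quartz cell. Ellipticity was converted to mean residue ellipticity. Three independent scans, each averaged over more than 3 runs.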

Pseudomonas aeruginosa = experiment: Bactericidal activity against Pseudomonas aeruginosa ATCC 27853 incubated for 24 hrs followed by replating on agar plate and measured after overnight incubation; format: functional; details: ATCC 27853, 24 h, read-out: MBC>99.9; outline: as §2
Candida albicans [17] = experiment: Antifungal activity against Candida albicans cgmcc2.2086 measured after 48 hrs in presence of FeCl by broth microdilution method; format: functional; details: cgmcc2.2086, 48 h
Escherichia coli [18] = experiment: Antibacterial activity against Escherichia coli K99 measured after 24 hrs; format: functional; details: K99, 24 h; outline: as §4
Candida tropicalis = experiment: Fungicidal activity against Candida tropicalis cgmcc2.1975 incubated for 48 hrs followed by replating on YM agar plate and measured after 48 hrs; format: functional
Outline: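 Yeast diluted in MOPS-buffered RPMI 1640 to (0.5–1) × 10^3 CFU/mL (CLSI M27-A2, modified) and mixed 1:1 with peptide serially diluted in 0.2% BSA. After 48 h at 28 °C, 50 μL per well was plated on YM agar and incubated 48 h at 28 °C. MFC taken as the lowest concentration killing ≥99.9% of cells. Three or more independent experiments, triplicate wells.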

Escherichia coli [19] = experiment: Antibacterial activity against Escherichia coli 078 measured after 24 hrs; format: functional; details: Escherichia coli, 078, 24 h; outline: as §4
Staphylococcus aureus [20] = experiment: Antibacterial activity against Staphylococcus aureus ATCC 29213 measured after 18 to 24 hrs in presence of NH4Cl; format: functional; outline: as §3
Staphylococcus aureus [21] = experiment: Antibacterial activity against Staphylococcus aureus ATCC 29213 measured after 18 to 24 hrs in presence of MgCl2; format: functional
Staphylococcus aureus [22] = experiment: Bactericidal activity against methicillin-resistant Staphylococcus aureus ATCC 43300 incubated for 24 hrs followed by replating on agar plate and measured after overnight incubation; format: functional; details: ATCC 43300, 24 h, read-out: MBC>99.9
Outline: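 After the 24 h, 37 °C MHB microdilution MIC assay, 50 μL from each well was plated on agar and incubated overnight. MBC taken as lowest peptide concentration killing >99.9% of cells. At least three independent experiments, each with three technical replicates.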

| Substance | MIC95 (Staphylococcus aureus [1]) [µM] | selectivity ratio [2] | MBC (Escherichia coli [3]) [µM] | MIC95 (Escherichia coli [4]) [µM] | MIC95 (Candida albicans [5]) [µM] | MIC95 (Staphylococcus aureus [6]) [µM] | MIC95 (Candida albicans [7]) [µM] | selectivity ratio [8] | MIC95 (Staphylococcus aureus [9]) [µM] | MIC95 (Salmonella typhimurium) [µM] | viability at up to 64 µM [10] [%] | selectivity ratio [11] | MIC95 (Escherichia coli [12]) [µM] | MIC95 (Candida albicans [13]) [µM] | selectivity ratio [14] | MBC [15] [µM] | Wavelength of minimum CD band [16] [nm] | MBC (Pseudomonas aeruginosa) [µM] | MIC95 (Candida albicans [17]) [µM] | MIC95 (Escherichia coli [18]) [µM] | also measured |
| --- | --- | --- | --- | --- | --- | --- | --- | --- | --- | --- | --- | --- | --- | --- | --- | --- | --- | --- | --- | --- | --- |
| H-AARIILRARFR-NH2 | 4 | 90.5 | 4 | 32 | 64 | 4 | 16 | 25.4 | 8 | 4 | 90 to 100 | 90.5 | 8 | 32 | 90.5 | 8 | 200 | 32 | 16 | 2 | MFC<=99.9 (Candida tropicalis): 4 µM; MIC95 (Escherichia coli [19]): 4 µM; MIC95 (Staphylococcus aureus [20]): 4 µM; MIC95 (Staphylococcus aureus [21]): 8 µM; MBC (Staphylococcus aureus [22]): 4 µM |
| H-AARIILRGRFR-NH2 | 16 | 26.9 | 8 | 64 | > 128 | 8 | > 128 | 5.04 | 8 | 8 | 90 to 100 | 26.9 | 8 | > 128 | 26.9 | 8 | 200 | 32 | 128 | 2 | MFC<=99.9 (Candida tropicalis): 32 µM; MIC95 (Escherichia coli [19]): 4 µM; MIC95 (Staphylococcus aureus [20]): 16 µM; MIC95 (Staphylococcus aureus [21]): 16 µM; MBC (Staphylococcus aureus [22]): 8 µM |
| H-AARIILRIRFR-NH2 | 2 | 64 | 8 | 32 | 32 | 2 | 8 | 25.4 | 2 | 4 | 90 to 100 | 64 | 2 | 16 | 64 | 4 | 200 | 32 | 8 | 4 | MFC<=99.9 (Candida tropicalis): 4 µM; MIC95 (Escherichia coli [19]): 2 µM; MIC95 (Staphylococcus aureus [20]): 2 µM; MIC95 (Staphylococcus aureus [21]): 2 µM; MBC (Staphylococcus aureus [22]): 4 µM |
| H-AARIILRLRFR-NH2 | 2 | 128 | 8 | 32 | 32 | 2 | 8 | 50.8 | 2 | 4 | 90 to 100 | 128 | 8 | 8 | 128 | 8 | 200 | 32 | 8 | 2 | MFC<=99.9 (Candida tropicalis): 4 µM; MIC95 (Escherichia coli [19]): 4 µM; MIC95 (Staphylococcus aureus [20]): 2 µM; MIC95 (Staphylococcus aureus [21]): 2 µM; MBC (Staphylococcus aureus [22]): 4 µM |
| H-AARIILRWFRR-NH2 | 8 | 53.8 | 4 | 4 | 16 | 2 | 8 | 50.8 | 4 | 4 | 90 to 100 | 53.8 | 2 | 16 | 53.8 | 8 | 200 | 16 | 8 | 2 | MFC<=99.9 (Candida tropicalis): 4 µM; MIC95 (Escherichia coli [19]): 2 µM; MIC95 (Staphylococcus aureus [20]): 4 µM; MIC95 (Staphylococcus aureus [21]): 4 µM; MBC (Staphylococcus aureus [22]): 8 µM |
